UBC13 inh: inhibitors of human UBC13 polyubiquitin chain formation; TR-FRET; inhibition, % at 20 µM; 330,000 tested, 0.47% active; in the data active means inhibition above about 45%, passing the limit was not always enough
RBBP9 inhibitor: blocks human serine hydrolase RBBP9 | O75884 | recombinant RBBP9, FP-Rh probe fluorescence polarization | inhibition, % at 7.94 µM | 220,000 tested, 0.2% active | AID 1515;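 active means inhibition above the campaign mean of all tested compounds plus 3 SD, cut at about 14% in these data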;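 further: plate controls were DMSO wells with RBBP9 for no effect and wells lacking RBBP9 protein for full effect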
Target sequence (O75884 whole entry, looked up): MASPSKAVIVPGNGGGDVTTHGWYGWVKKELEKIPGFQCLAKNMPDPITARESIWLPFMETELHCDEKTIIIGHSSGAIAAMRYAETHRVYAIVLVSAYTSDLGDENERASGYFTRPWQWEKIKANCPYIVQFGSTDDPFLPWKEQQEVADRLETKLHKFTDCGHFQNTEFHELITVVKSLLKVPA
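Measured by – fluorescence polarization · Test system – RBBP9 protein · Input – 2.5 µM RBBP9 dispensing solution, before mixing · Measure – percent inhibition from mP, scaled between DMSO and no-protein wells · Benchmarks – DMSO-treated enzyme wells and wells lacking RBBP9 · Times – preincubation 30 min plus labeling 45 min at 25 °C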
UBC9 SUMO inh: SUMOylation inhibition. P63279. HTRF SUMOylation assay, SAE1/SAE2 + UBC9, in vitro. inhibition, % at 35 µM. 290,000 tested, 0.36% active. AID 2006; in the data active means inhibition above about 50%, passing the limit was not always enough
Target sequence (P63279 whole entry, looked up): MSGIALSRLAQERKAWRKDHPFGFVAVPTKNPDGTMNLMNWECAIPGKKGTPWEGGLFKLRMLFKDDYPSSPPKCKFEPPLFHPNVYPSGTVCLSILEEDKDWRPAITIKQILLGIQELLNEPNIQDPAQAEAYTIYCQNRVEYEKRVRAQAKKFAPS
PREPL inh: inhibitors of human prolyl oligopeptidase-like enzyme PREPL | recombinant PREPL, fluorescence polarization activity-based probe | Q4J6C6 | 320,000 tested, 0.68% active | inhibition, % at 5.96 µM; in the data active means inhibition above about 43%;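 further: 0% = enzyme with DMSO and 100% = wells lacking enzyme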
Rin1 Abl inh: human Rin1-Abl interaction inhibition. AID 588664. 360,000 tested, 0.4% active. TR-FRET Rin1/Abl binding, biochemical. inhibition, % at 7.35 µM; in the data active means inhibition above about 5%, passing the limit was not always enough
ALR inh: inhibitors of human sulfhydryl oxidase ALR | P55789 | inhibition, % (test concentration not listed) | purified ALR, DTT oxidation, H2O2 HRP-luminol luminescence | 290,000 tested, 3.8% active;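 active means mean replicate inhibition above about 79%, with every replicate also reaching it, limit read from the data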
Target sequence (P55789 whole entry, looked up): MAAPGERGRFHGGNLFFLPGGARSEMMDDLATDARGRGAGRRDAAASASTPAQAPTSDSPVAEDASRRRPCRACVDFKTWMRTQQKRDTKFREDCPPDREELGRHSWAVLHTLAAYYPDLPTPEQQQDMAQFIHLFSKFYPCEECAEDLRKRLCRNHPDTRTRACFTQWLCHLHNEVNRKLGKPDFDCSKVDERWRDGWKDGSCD
* marks the source's active call; other numbers are inactive results. Rows were chosen to be rich in hits. Some 4.3% of all compounds tested hit in one or more screens of this group.

`CCOC(=S)SCc1cn2ccc(C)cc2n1` gave UBC13 inh -13, RBBP9 inhibitor -8, UBC9 SUMO inh 21, PREPL inh 12, Rin1 Abl inh -1 and ALR inh 99*.
Clc1ccc(-c2ccc(CNCc3ccccn3)o2)cc1 was read as UBC13 inh -1, UBC9 SUMO inh 16, PREPL inh 37 and Rin1 Abl inh -2.
`COc1ccccc1N1CCN(/N=C/c2ccc(O)c(O)c2)CC1` gave UBC13 inh -4, RBBP9 inhibitor 4, UBC9 SUMO inh 5, PREPL inh 0 and ALR inh 100*.
`CCCC(=O)Nc1ccc(NCc2ccc(C)s2)cc1` gave UBC13 inh 6, UBC9 SUMO inh -8, PREPL inh -1, Rin1 Abl inh 2 and ALR inh 91*.
`CN1CCN(NC(=O)CN2C(=O)/C(=C/c3ccccc3Cl)SC2=S)CC1` gave UBC13 inh 31, RBBP9 inhibitor 0, UBC9 SUMO inh -2, PREPL inh 3, Rin1 Abl inh -5 and ALR inh 99*.
COc1cccc(-c2nc(CCl)cs2)c1 was read as UBC13 inh -4, RBBP9 inhibitor -4, UBC9 SUMO inh 24, PREPL inh -8, Rin1 Abl inh -9 and ALR inh 99*.
CCCCCC(=O)Nc1ccccc1N1CCN(c2ccccc2)CC1 was read as UBC13 inh 1, RBBP9 inhibitor 2, UBC9 SUMO inh -26, PREPL inh 3, Rin1 Abl inh 0 and ALR inh 15.
For Cc1ccc(NC(=O)CCn2c(=O)c3cccn3c3ccccc32)cc1C the results were UBC13 inh 4, UBC9 SUMO inh 2, PREPL inh -7, Rin1 Abl inh 1 and ALR inh -2.
For O=C(Nc1cc(S(=O)(=O)N2CCOCC2)ccc1Cl)c1cc2ccccc2o1 the results were UBC13 inh -4, PREPL inh 3 and Rin1 Abl inh -4.
Screening COc1cc(C(=O)O)ccc1O returned UBC13 inh 0, RBBP9 inhibitor -4, UBC9 SUMO inh -6, PREPL inh -8, Rin1 Abl inh 4 and ALR inh -3.
Cc1occc1C(=O)NC(C)C(C)(C)C (centres undefined) was read as UBC13 inh -8, RBBP9 inhibitor 1, UBC9 SUMO inh 4, PREPL inh 7, Rin1 Abl inh 0 and ALR inh 98*.
Screening CCOC(=O)N1CCN(c2c(NCCN(C)Cc3ccccc3)c(=O)c2=O)CC1 returned UBC13 inh -8, RBBP9 inhibitor 6, UBC9 SUMO inh 17, PREPL inh -1, Rin1 Abl inh 4 and ALR inh -21.
For COc1ccc(N2CCN(C(=O)CCC(=O)N3CCOc4ccc(C)cc43)CC2)cc1 the results were UBC13 inh 8, UBC9 SUMO inh 1, PREPL inh 10, Rin1 Abl inh -1 and ALR inh 97*.
`Cc1ccc(C)c(/C=C/C(=O)c2ccccc(=O)c2O)c1` gave RBBP9 inhibitor -5, UBC9 SUMO inh 21, PREPL inh 7, Rin1 Abl inh 2 and ALR inh 97*.
`CC(C)c1nnc(N2C(=O)c3oc4ccccc4c(=O)c3C2c2ccco2)s1` (centres undefined) gave UBC13 inh -2, RBBP9 inhibitor -12, UBC9 SUMO inh 19, PREPL inh 1, Rin1 Abl inh -2 and ALR inh 2.
`CN(Cc1nc2ccccc2c(=O)[nH]1)C(=O)c1cc(-c2ccc(Br)cc2)nc2ccccc12` gave Rin1 Abl inh -6.
Screening CCOC(=O)Cc1cc(=O)n2[nH]c(C)c(-c3ccc(Cl)cc3)c2n1 returned UBC13 inh -6, RBBP9 inhibitor 2, UBC9 SUMO inh -17, PREPL inh 1, Rin1 Abl inh -1 and ALR inh 99*.
Nc1cc(-c2ccccc2)ccc1O was read as UBC13 inh -6, RBBP9 inhibitor -2, UBC9 SUMO inh 8, PREPL inh 11, Rin1 Abl inh -1 and ALR inh 99*.
C/C(=N\Nc1cc(Cl)nc(C)n1)c1ccc(C)cc1 was read as UBC13 inh -14, RBBP9 inhibitor -5, PREPL inh 5, Rin1 Abl inh -4 and ALR inh -2.
For O=C(Nc1cccnc1)c1ccc(C(=O)Nc2cccnc2)cc1 the results were UBC13 inh 0, RBBP9 inhibitor -7, UBC9 SUMO inh 10, PREPL inh 0 and Rin1 Abl inh -1.
O=C(CCC1N=C2c3ccccc3N=C(SCc3ccc(Cl)cc3)N2C1=O)NCc1ccco1 (centres undefined) was read as UBC13 inh 15, RBBP9 inhibitor -9, UBC9 SUMO inh 17, PREPL inh 39, Rin1 Abl inh 0 and ALR inh 98*.
Screening CCOC(=O)Nc1cccc(Nc2ccccc2)c1 returned UBC13 inh 6, RBBP9 inhibitor -5, UBC9 SUMO inh -7, PREPL inh 10, Rin1 Abl inh 4 and ALR inh 99*.
Screening COc1cccc(N2CCN(Cc3nc(N)nc(Nc4ccccc4)n3)CC2)c1 returned UBC13 inh 3, RBBP9 inhibitor -7, UBC9 SUMO inh 5, PREPL inh 12, Rin1 Abl inh 4 and ALR inh 97*.
COC(=O)c1ccc2c(c1)N(C)S(=O)(=O)c1cnc(SCC(=O)C(C)(C)C)nc1-2 was read as UBC13 inh 16, RBBP9 inhibitor -5, UBC9 SUMO inh 5, PREPL inh 4, Rin1 Abl inh -1 and ALR inh -4.
COc1ccc(C(=O)N2CCN=C2SCc2cccnc2)cc1OC was read as UBC13 inh -5, RBBP9 inhibitor -6, UBC9 SUMO inh 7, PREPL inh -8, Rin1 Abl inh 4 and ALR inh 100*.
For CC(C)=N/N=c1\scc(C)n1Cc1ccco1 the results were UBC13 inh 6, RBBP9 inhibitor 1, UBC9 SUMO inh -27, PREPL inh 2, Rin1 Abl inh 5 and ALR inh 49.
For O=c1c2c([N+](=O)[O-])cc([N+](=O)[O-])cc2sn1Cc1ccccc1 the results were UBC13 inh -22, UBC9 SUMO inh 6, PREPL inh 17, Rin1 Abl inh -1 and ALR inh 13.
Screening Cc1ccc(-n2nc(-c3ccc(N)cc3)cc2N)cc1 returned UBC13 inh -4, RBBP9 inhibitor -12, UBC9 SUMO inh 18, PREPL inh 12, Rin1 Abl inh -1 and ALR inh 98*.
`Cc1ccc(S(=O)(=O)Oc2ccc(/C=C3/C(=N)N4C(=NC3=O)SN=C4S(C)(=O)=O)cc2)cc1` gave UBC13 inh -20, UBC9 SUMO inh 13, PREPL inh -2, Rin1 Abl inh 5 and ALR inh 98*.
`Cc1nn(C)cc1/C=N/NC(=O)Cn1nnc(N)n1` gave UBC13 inh -3, RBBP9 inhibitor -4, UBC9 SUMO inh 11, PREPL inh -12, Rin1 Abl inh -2 and ALR inh -2.

Source: PubChem (several laboratories)
